# Laboratory results reported in ChEMBL document CHEMBL1154871, “Synthesis of new spiroindolinones incorporating a benzothiazole moiety as antioxidant agents” (Eur J Med Chem, 2010).
# Columns and labels:
# Assay type in all cases: functional
# [1] = Antioxidant activity assessed as reduction of […]/ferricyanide complex after 20 mins by spectrophotometry
# In short: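 Compounds (1.6–6.25 mM) mixed with 0.2 M phosphate buffer, pH 6.6, and 1% potassium ferricyanide, 20 min at 50 °C. Stopped with 1% TCA and centrifuged at 2790 g for 10 min. Supernatant plus water and 0.1% FeCl3 read at 700 nm. EC50 is the concentration giving absorbance 0.5. Mean ± SD of triplicates.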
# SNB-19 = experiment: Growth inhibition in human SNB19 cells assessed as viable cells at 10 uM after 48 hrs by sulforhodamine B assay; conditions: SNB-19, 48 h, read-out: Activity
# [2] = Antioxidant activity assessed as inhibition of Fe(3+)/ascorbate-induced lipid peroxidation in liposomes after 1 hr by TBARS assay
# In short: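 Lecithin liposomes were sonicated in 10 mmol/L phosphate buffer, pH 7.4. Final mix: 3.08 mg liposome/mL, 123.2 µmol FeCl3, 123.2 µmol ascorbic acid, test compound 0.025–0.4 mM. Incubated 1 h at 37 °C. MDA measured by TBA reaction; n-butanol layer read at 532 nm against a lecithin-free blank. EC50 is the concentration reducing TBARS to 50% of control.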
# [3] = Antioxidant activity assessed as trolox equivalent of ABTS free radical scavenging activity after 6 mins by […]
# In short: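 ABTS radical cation solution was added to compounds (0.2–6.25 mM). Decrease in absorbance at 734 nm was read exactly 6 min after mixing, with ethanol blanks. A Trolox standard curve (final 0–20 µM in ethanol) gives TEAC, the mM Trolox equivalent to 1 mM compound. Run in triplicate.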
# [4] = system: Radical scavenging activity; experiment: Antioxidant activity assessed as DPPH radical scavenging activity after 30 mins by spectrophotometry
# In short: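 Test compounds (0.2–6.25 mM) dissolved in DMSO, added to 6×10^-5 M methanolic DPPH. Mixture held 30 min at room temperature in the dark, then absorbance read at 517 nm against methanol. Scavenging % = [1 − A_sample/A_control] × 100, with a negative control lacking sample. Triplicates averaged; EC50 taken from dose–response.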
# SNB-75 = experiment: Growth inhibition in human SNB75 cells assessed as viable cells at 10 uM after 48 hrs by sulforhodamine B assay; conditions: SNB-75, 48 h, read-out: Activity
# SF-268 = experiment: Growth inhibition in human SF268 cells assessed as viable cells at 10 uM after 48 hrs by sulforhodamine B assay; conditions: SF-268, 48 h, read-out: Activity
# SF-539 = experiment: Growth inhibition in human SF539 cells assessed as viable cells at 10 uM after 48 hrs by sulforhodamine B assay; conditions: SF-539, 48 h, read-out: Activity
# U-251 = experiment: Growth inhibition in human U251 cells assessed as viable cells at 10 uM after 48 hrs by sulforhodamine B assay; conditions: U-251, 48 h, read-out: Activity
# In short: (§1)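 NCI 60-line screen, single dose 10^-5 M, 48 h continuous exposure. Cells grown in RPMI 1640 with 5% FBS and 2 mM L-glutamine, plated at 5000–40,000 cells/well and preincubated 24 h at 37 °C, 5% CO2. Drug stocks in DMSO. Endpoint: TCA fixation, SRB staining, absorbance at 515 nm. Growth % relative to untreated controls and time-zero plates.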
# UACC-257 = experiment: Growth inhibition in human UACC257 cells assessed as viable cells at 10 uM after 48 hrs by sulforhodamine B assay; conditions: UACC-257, 48 h, read-out: Activity
# CAKI-1 = experiment: Growth inhibition in human Caki1 cells assessed as viable cells at 10 uM after 48 hrs by sulforhodamine B assay; conditions: CAKI-1, 48 h, read-out: Activity; in short: as §1
# Malme-3M = experiment: Growth inhibition in human MALME-3M cells assessed as viable cells at 10 uM after 48 hrs by sulforhodamine B assay; conditions: read-out: Activity
# LOX IMVI = experiment: Growth inhibition in human LOXIMVI cells assessed as viable cells at 10 uM after 48 hrs by sulforhodamine B assay; conditions: read-out: Activity
# SK-MEL-28 = experiment: Growth inhibition in human SK-MEL-28 cells assessed as viable cells at 10 uM after 48 hrs by sulforhodamine B assay; conditions: SK-MEL-28, 48 h, read-out: Activity; in short: as §1
# MDA-MB-468 = experiment: Growth inhibition in human MDA-MB-468 cells assessed as viable cells at 10 uM after 48 hrs by sulforhodamine B assay; conditions: MDA-MB-468, 48 h, read-out: Activity; in short: as §1
# OVCAR-4 = experiment: Growth inhibition in human OVCAR4 cells assessed as viable cells at 10 uM after 48 hrs by sulforhodamine B assay; conditions: OVCAR-4, 48 h, read-out: Activity
# NCI/ADR-RES = experiment: Growth inhibition in human NCI/ADR-RES cells assessed as viable cells at 10 uM after 48 hrs by sulforhodamine B assay; conditions: read-out: Activity; in short: as §1
# T47D = experiment: Growth inhibition in human T47D cells assessed as viable cells at 10 uM after 48 hrs by sulforhodamine B assay; conditions: read-out: Activity
# IGROV-1 = experiment: Growth inhibition in human IGROV1 cells assessed as viable cells at 10 uM after 48 hrs by sulforhodamine B assay; conditions: IGROV-1, 48 h, read-out: Activity
# SK-MEL-5 = experiment: Growth inhibition in human SK-MEL-5 cells assessed as viable cells at 10 uM after 48 hrs by sulforhodamine B assay; conditions: SK-MEL-5, 48 h, read-out: Activity
# OVCAR-8 = experiment: Growth inhibition in human OVCAR8 cells assessed as viable cells at 10 uM after 48 hrs by sulforhodamine B assay; conditions: OVCAR-8, 48 h, read-out: Activity
# PC-3 = experiment: Growth inhibition in human PC3 cells assessed as viable cells at 10 uM after 48 hrs by sulforhodamine B assay; conditions: PC-3, 48 h, read-out: Activity; in short: as §1
# MDA-MB-435 = experiment: Growth inhibition in human MDA-MB-435 cells assessed as viable cells at 10 uM after 48 hrs by sulforhodamine B assay; conditions: MDA-MB-435, 48 h, read-out: Activity
# OVCAR-3 = experiment: Growth inhibition in human OVCAR-3 cells assessed as viable cells at 10 uM after 48 hrs by sulforhodamine B assay; conditions: OVCAR-3, 48 h, read-out: Activity
# UO-31 = experiment: Growth inhibition in human UO31 cells assessed as viable cells at 10 uM after 48 hrs by sulforhodamine B assay; conditions: UO-31, 48 h, read-out: Activity; in short: as §1
# OVCAR-5 = experiment: Growth inhibition in human OVCAR5 cells assessed as viable cells at 10 uM after 48 hrs by sulforhodamine B assay; conditions: OVCAR-5, 48 h, read-out: Activity
# SK-MEL-2 = experiment: Growth inhibition in human SK-MEL-2 cells assessed as viable cells at 10 uM after 48 hrs by sulforhodamine B assay; conditions: SK-MEL-2, 48 h, read-out: Activity
# [5] = Growth inhibition in human Hs 578T cells assessed as viable cells at 10 uM after 48 hrs by sulforhodamine B assay; conditions: read-out: Activity; in short: as §1
# MDA-MB-231 = experiment: Growth inhibition in human MDA-MB-231/ATCC cells assessed as viable cells at 10 uM after 48 hrs by sulforhodamine B assay; conditions: MDA-MB-231, 48 h, read-out: Activity; in short: as §1
# ACHN = experiment: Growth inhibition in human ACHN cells assessed as viable cells at 10 uM after 48 hrs by sulforhodamine B assay; conditions: read-out: Activity; in short: as §1
# 786-0 = experiment: Growth inhibition in human 786-0 cells assessed as viable cells at 10 uM after 48 hrs by sulforhodamine B assay; conditions: 786-0, 48 h, read-out: Activity; in short: as §1
# SF-295 = experiment: Growth inhibition in human SF295 cells assessed as viable cells at 10 uM after 48 hrs by sulforhodamine B assay; conditions: SF-295, 48 h, read-out: Activity
# TK-10 = experiment: Growth inhibition in human TK10 cells assessed as viable cells at 10 uM after 48 hrs by sulforhodamine B assay; conditions: TK-10, 48 h, read-out: Activity; in short: as §1
# BT-549 = experiment: Growth inhibition in human BT549 cells assessed as viable cells at 10 uM after 48 hrs by sulforhodamine B assay; conditions: BT-549, 48 h, read-out: Activity; in short: as §1
# SN12C = experiment: Growth inhibition in human SN12C cells assessed as viable cells at 10 uM after 48 hrs by sulforhodamine B assay; conditions: read-out: Activity; in short: as §1
# UACC-62 = experiment: Growth inhibition in human UACC62 cells assessed as viable cells at 10 uM after 48 hrs by sulforhodamine B assay; conditions: UACC-62, 48 h, read-out: Activity
# DU-145 = experiment: Growth inhibition in human DU145 cells assessed as viable cells at 10 uM after 48 hrs by sulforhodamine B assay; conditions: DU-145, 48 h, read-out: Activity; in short: as §1
# SK-OV-3 = experiment: Growth inhibition in human SKOV3 cells assessed as viable cells at 10 uM after 48 hrs by sulforhodamine B assay; conditions: SK-OV-3, 48 h, read-out: Activity; in short: as §1
# A498 = experiment: Growth inhibition in human A498 cells assessed as viable cells at 10 uM after 48 hrs by sulforhodamine B assay; conditions: A498, 48 h, read-out: Activity; in short: as §1
# MCF7 = experiment: Growth inhibition in human MCF7 cells assessed as viable cells at 10 uM after 48 hrs by sulforhodamine B assay; conditions: MCF7, 48 h, read-out: Activity; in short: as §1
# M14 = experiment: Growth inhibition in human M14 cells assessed as viable cells at 10 uM after 48 hrs by sulforhodamine B assay; conditions: M14, 48 h, read-out: Activity; in short: as §1
smiles,measurement,setting,value
O=C1Nc2ccc(Cl)cc2C12Nc1ccccc1S2 (stereo unspecified),EC50,[1],0.51 mM
same,viability at 10 µM,SNB-19,107%
same,EC50,[2],49 µM
same,EC50,[3],1.03 mM
same,EC50,[4],1.78 mM
same,viability at 10 µM,SNB-75,55.8%
same,viability at 10 µM,SF-268,83.2%
same,viability at 10 µM,SF-539,97.4%
same,viability at 10 µM,U-251,98.5%
Cc1ccc2c(c1)C1(Nc3ccccc3S1)C(=O)N2 (stereo unspecified),EC50,[1],1.36 mM
same,EC50,[2],41 µM
same,EC50,[3],1.02 mM
same,EC50,[4],1.3 mM
CN1C(=O)C2(Nc3ccccc3S2)c2cc(Cl)ccc21 (stereo unspecified),EC50,[1],4.02 mM
same,EC50,[2],75 µM
same,EC50,[3],1.14 mM
same,EC50,[4],1.24 mM
O=C1O[C@H]([C@@H](O)CO)C(O)=C1O [ASCORBIC ACID],EC50,[1],0.65 mM
same,EC50,[3],1.2 mM
same,EC50,[4],0.36 mM
CN1C(=O)C2(Nc3ccccc3S2)c2cc(OC(F)(F)F)ccc21 (stereo unspecified),viability at 10 µM,UACC-257,102%
same,viability at 10 µM,CAKI-1,96.8%
same,viability at 10 µM,Malme-3M,98.5%
same,viability at 10 µM,LOX IMVI,98.6%
same,viability at 10 µM,SK-MEL-28,103%
same,EC50,[1],4.94 mM
same,viability at 10 µM,SNB-19,92.4%
same,viability at 10 µM,MDA-MB-468,112%
same,viability at 10 µM,OVCAR-4,73.4%
same,EC50,[2],84 µM
same,EC50,[3],1.37 mM
same,viability at 10 µM,NCI/ADR-RES,100%
same,viability at 10 µM,T47D,60%
same,viability at 10 µM,IGROV-1,86.2%
same,viability at 10 µM,SK-MEL-5,99.7%
same,viability at 10 µM,OVCAR-8,99.1%
same,viability at 10 µM,PC-3,84.6%
same,viability at 10 µM,MDA-MB-435,100%
same,viability at 10 µM,OVCAR-3,103%
same,EC50,[4],1.62 mM
same,viability at 10 µM,UO-31,58.3%
same,viability at 10 µM,OVCAR-5,121%
same,viability at 10 µM,SNB-75,55.3%
same,viability at 10 µM,SK-MEL-2,101%
same,viability at 10 µM,[5],92.4%
same,viability at 10 µM,MDA-MB-231,96.2%
same,viability at 10 µM,SF-268,97.7%
same,viability at 10 µM,ACHN,80.9%
same,viability at 10 µM,786-0,108%
same,viability at 10 µM,SF-295,102%
same,viability at 10 µM,TK-10,105%
same,viability at 10 µM,BT-549,108%
same,viability at 10 µM,SF-539,116%
same,viability at 10 µM,SN12C,105%
same,viability at 10 µM,U-251,88.4%
same,viability at 10 µM,UACC-62,80.4%
same,viability at 10 µM,DU-145,107%
same,viability at 10 µM,SK-OV-3,102%
same,viability at 10 µM,A498,108%
same,viability at 10 µM,MCF7,82.8%
same,viability at 10 µM,M14,102%
